Source: ChEMBL document CHEMBL3407438, “Discovery of potent, orally bioavailable, small-molecule inhibitors of WNT signaling from a cell-based pathway screen” (J Med Chem, 2015)
The source made the active and inactive calls. The rule behind the calls is not given here.

Tests used:
[1] = Volume of distribution at steady state in NMRI mouse at 0.2 mg/kg, iv; format: ADME, organism-based; set-up: dose 0.2 mg/kg, route intravenous; conditions: in vivo, read-out: Vdss
Method in brief: (§1)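 Female NMRI mice (n = 5) given a single iv bolus (0.2 mg/kg per compound) or oral gavage (0.5 mg/kg per compound) as a cassette, in DMSO/PEG 200/water. Serial retro-orbital blood was drawn under isoflurane from 3 animals per route at 0.1 (iv), 0.25 (po), 0.5, 1, 2, 4 and 6 h. Plasma was quantified by LC–MS/MS.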

[2] = Tmax in NMRI mouse at 0.2 mg/kg, iv; format: ADME, organism-based; set-up: dose 0.2 mg/kg, route intravenous; conditions: in vivo; method in brief: as §1
[3] = Half life in NMRI mouse at 0.2 mg/kg, iv; format: ADME, organism-based; set-up: dose 0.2 mg/kg, route intravenous; conditions: in vivo; method in brief: as §1
[4] = Tmax in NMRI mouse at 0.5 mg/kg, po; format: ADME, organism-based; set-up: dose 0.5 mg/kg, route oral; conditions: in vivo; method in brief: as §1
[5] = AUC in NMRI mouse at 0.5 mg/kg, po; format: ADME, organism-based; set-up: dose 0.5 mg/kg, route oral; conditions: plasma; method in brief: as §1
[6] = Volume of distribution at steady state in Wistar rat at 0.2 mg/kg, iv; format: ADME, organism-based; set-up: dose 0.2 mg/kg, route intravenous; conditions: in vivo, read-out: Vdss
Method in brief: (§2)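 Male Wistar rats (n = 6) received cassette dosing, either iv bolus at 0.2 mg/kg or oral gavage at 0.5 mg/kg per compound, in DMSO/PEG 200/water. Plasma levels were measured by UPLC–MS/MS.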

[7] = Tmax in Wistar rat at 0.2 mg/kg, iv; format: ADME, organism-based; set-up: dose 0.2 mg/kg, route intravenous; conditions: in vivo; method in brief: as §2
[8] = AUC in Wistar rat at 0.2 mg/kg, iv; format: ADME, organism-based; set-up: dose 0.2 mg/kg, route intravenous; conditions: plasma; method in brief: as §2
[9] = Tmax in Wistar rat at 0.5 mg/kg, po; format: ADME, organism-based; set-up: dose 0.5 mg/kg, route oral; conditions: in vivo; method in brief: as §2
[10] = molecular target: T1, Poly [ADP-ribose] polymerase tankyrase-1 (Homo sapiens, UniProt O95271); assay: Inhibition of GST-tagged TNKS1 (1023 to 1327 aa) (unknown origin) after 90 mins by HTRF assay
T1 sequence (O95271 whole entry): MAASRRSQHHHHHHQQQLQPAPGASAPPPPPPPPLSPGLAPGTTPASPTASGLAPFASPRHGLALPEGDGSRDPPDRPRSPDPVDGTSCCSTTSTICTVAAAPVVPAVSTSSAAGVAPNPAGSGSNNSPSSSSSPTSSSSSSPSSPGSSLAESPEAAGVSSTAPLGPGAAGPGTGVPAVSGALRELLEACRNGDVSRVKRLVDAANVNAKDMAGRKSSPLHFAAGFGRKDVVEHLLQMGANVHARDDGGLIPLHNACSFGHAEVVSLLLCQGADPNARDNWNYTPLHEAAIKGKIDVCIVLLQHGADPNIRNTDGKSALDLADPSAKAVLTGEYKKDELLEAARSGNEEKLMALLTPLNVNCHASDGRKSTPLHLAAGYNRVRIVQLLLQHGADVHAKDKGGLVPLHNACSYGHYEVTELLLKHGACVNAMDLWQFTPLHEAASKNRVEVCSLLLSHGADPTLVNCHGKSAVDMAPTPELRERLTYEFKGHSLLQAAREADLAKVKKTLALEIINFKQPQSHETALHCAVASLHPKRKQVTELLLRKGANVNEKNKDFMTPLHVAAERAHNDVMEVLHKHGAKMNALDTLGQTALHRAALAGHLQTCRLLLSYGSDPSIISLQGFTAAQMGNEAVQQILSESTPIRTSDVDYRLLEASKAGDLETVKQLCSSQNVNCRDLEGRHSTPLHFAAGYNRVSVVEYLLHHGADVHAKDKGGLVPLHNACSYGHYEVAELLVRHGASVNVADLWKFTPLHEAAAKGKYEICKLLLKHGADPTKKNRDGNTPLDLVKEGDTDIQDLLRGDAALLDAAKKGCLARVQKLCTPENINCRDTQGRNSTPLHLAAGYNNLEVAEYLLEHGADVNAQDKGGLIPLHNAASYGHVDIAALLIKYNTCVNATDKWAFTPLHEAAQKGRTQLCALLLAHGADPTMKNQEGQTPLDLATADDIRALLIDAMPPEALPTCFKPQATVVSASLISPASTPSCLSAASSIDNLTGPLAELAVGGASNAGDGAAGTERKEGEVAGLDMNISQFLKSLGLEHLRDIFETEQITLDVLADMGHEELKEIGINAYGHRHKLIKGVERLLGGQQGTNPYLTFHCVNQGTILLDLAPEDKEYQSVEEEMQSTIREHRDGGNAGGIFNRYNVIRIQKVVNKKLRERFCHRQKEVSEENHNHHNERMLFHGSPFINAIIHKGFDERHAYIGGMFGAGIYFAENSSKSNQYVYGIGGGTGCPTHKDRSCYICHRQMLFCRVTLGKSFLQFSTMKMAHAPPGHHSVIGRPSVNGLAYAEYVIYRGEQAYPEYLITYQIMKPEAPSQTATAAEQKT

[11] = Thermodynamic aqueous solubility of the compound in phosphate buffer at pH 7.4; format: physicochemical
Method in brief: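 Kinetic and thermodynamic aqueous solubilities were measured in phosphate buffer at pH 7.4.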

Cytochrome P450 2C9 = Cytochrome P450 2C9 (Homo sapiens, UniProt P11712); assay: Inhibition of CYP2C9 (unknown origin); format: ADME; conditions: human
Cytochrome P450 3A4 = Cytochrome P450 3A4 (Homo sapiens, UniProt P08684); assay: Inhibition of CYP3A4 (unknown origin); format: ADME; conditions: human
COLO 205 [12] = assay: Effect on TCF1 level in human COLO205-F1756 clone 4 cells harboring APC mutant and TCF/LEF responsive element at 350 nM by immunoblotting; format: functional, cell-based
COLO 205 [13] = assay: Effect on TCF4 level in human COLO205-F1756 clone 4 cells harboring APC mutant and TCF/LEF responsive element at 350 nM by immunoblotting; format: functional, cell-based
[14] = Antitumor activity against human COLO205-F1756 clone 4 cells harboring APC mutant xenografted in CrTac:NCr-Foxn1nu mouse assessed as reduction in tumor weight at 70 mg/kg, po bid for 9 days relative to control; format: functional, COLO 205; set-up: scale not given: the % may be the effect or the level left
Method in brief: (§3)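 Female athymic nude mice were implanted sc in the flank with 3 million COLO205-F1756 clone 4 cells. At about 100 mm3, groups of n = 8 were gavaged at 70 mg/kg bid or with vehicle (10% DMSO, 5% Tween 20 in saline). Luminescent flux was imaged after sc D-luciferin 2 and 6 h post final dose, then tumours were excised and weighed. Mann–Whitney U test.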

[15] = Antitumor activity against human COLO205-F1756 clone 4 cells harboring APC mutant xenografted in CrTac:NCr-Foxn1nu mouse assessed as reduction in flux normalized to tumor weight at 70 mg/kg, po bid for 9 days relative to control; format: functional, COLO 205; set-up: scale not given: the % may be the effect or the level left; method in brief: as §3
[16] = Drug uptake in tumor of human COLO205-F1756 clone 4 cells harboring APC mutant xenografted CrTac:NCr-Foxn1nu mouse at 70 mg/kg, po bid for 9 days measured after 2 to 6 hrs; format: ADME, organism-based, COLO 205; set-up: dose 70 mg/kg, route oral; conditions: in vivo
Method in brief: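 In COLO205-F1756 clone 4 xenograft-bearing nude mice dosed orally at 70 mg/kg bid, cardiac blood and tumours were taken 2 and 6 h after the final dose. Tumours were homogenized in 3 v/w PBS, methanol-extracted with internal standard, and total levels were measured by UPLC–MS/MS (MRM, positive ion).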

cells = conditions: Homo sapiens, RKO-F1522, 24 h

Cytochrome P450 2C9, sequence (P11712 whole entry): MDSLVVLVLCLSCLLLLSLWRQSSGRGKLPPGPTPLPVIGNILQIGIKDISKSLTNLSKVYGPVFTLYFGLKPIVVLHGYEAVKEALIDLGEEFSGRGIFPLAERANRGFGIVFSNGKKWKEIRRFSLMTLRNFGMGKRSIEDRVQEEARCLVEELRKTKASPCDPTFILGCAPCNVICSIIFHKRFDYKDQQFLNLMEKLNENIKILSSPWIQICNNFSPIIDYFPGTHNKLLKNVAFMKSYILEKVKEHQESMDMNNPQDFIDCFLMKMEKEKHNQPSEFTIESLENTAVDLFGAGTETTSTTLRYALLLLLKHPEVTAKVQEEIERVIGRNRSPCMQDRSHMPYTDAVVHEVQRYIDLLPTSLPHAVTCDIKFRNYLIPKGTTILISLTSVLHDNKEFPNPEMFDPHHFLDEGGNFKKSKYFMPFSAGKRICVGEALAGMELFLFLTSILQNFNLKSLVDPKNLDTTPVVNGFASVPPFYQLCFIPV
Cytochrome P450 3A4, sequence (P08684 whole entry): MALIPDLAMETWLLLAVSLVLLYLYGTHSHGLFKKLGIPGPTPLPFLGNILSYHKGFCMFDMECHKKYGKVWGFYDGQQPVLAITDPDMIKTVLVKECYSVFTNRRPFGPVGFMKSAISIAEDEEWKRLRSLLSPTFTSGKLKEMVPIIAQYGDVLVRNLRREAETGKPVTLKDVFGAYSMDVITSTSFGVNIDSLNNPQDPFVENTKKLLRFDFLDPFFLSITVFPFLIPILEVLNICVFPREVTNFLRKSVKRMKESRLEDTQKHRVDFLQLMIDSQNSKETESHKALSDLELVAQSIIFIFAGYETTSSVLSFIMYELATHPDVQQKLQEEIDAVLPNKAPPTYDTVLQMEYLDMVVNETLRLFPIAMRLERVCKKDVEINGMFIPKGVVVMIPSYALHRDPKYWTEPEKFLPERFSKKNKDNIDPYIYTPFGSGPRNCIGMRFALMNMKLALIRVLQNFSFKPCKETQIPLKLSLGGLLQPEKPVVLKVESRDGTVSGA

SMILES: Cn1cc(-c2ccc(-c3cncc(Cl)c3N3CCC4(CCNC4=O)CC3)cc2)cn1
- Vd [1]: 1.1 L/kg
- Tmax [2]: 6 min
- half-life [3]: 33 min
- Tmax [4]: 15 min
- AUC [5]: 143 ng·h/mL
- Vd [6]: 1.8 L/kg
- Tmax [7]: 6 min
- AUC [8]: 130 ng·h/mL
- Tmax [9]: 15 min
- IC50 [10]: > 10 µM
- Therm_solubility [11]: 6 µg/mL
- inhibition (INH) (Cytochrome P450 2C9): Not Active
- inhibition (INH) (Cytochrome P450 3A4): Not Active
- Activity (COLO 205 [12]): inactive
- Activity (COLO 205 [13]): inactive
- Activity [14]: 37.5%
- Activity [15]: 80%
- Drug uptake [16]: Active
- IC50 (cells): > 10 µM
